Active and inactive are the calls of the source. No cut-off for these calls is given here.
Tests used:
[1] = target: T1, Free fatty acid receptor 4 (Homo sapiens) (UniProt Q5NUL3); test: Agonist activity at human GPR120-G-alpha-16 fusion protein expressed in Flp-in HEK293 cells assessed as effect on intracellular calcium concentration at 10 uM by FLIPR assay relative to […]; assay type: functional, cell-based
T1 sequence (whole entry): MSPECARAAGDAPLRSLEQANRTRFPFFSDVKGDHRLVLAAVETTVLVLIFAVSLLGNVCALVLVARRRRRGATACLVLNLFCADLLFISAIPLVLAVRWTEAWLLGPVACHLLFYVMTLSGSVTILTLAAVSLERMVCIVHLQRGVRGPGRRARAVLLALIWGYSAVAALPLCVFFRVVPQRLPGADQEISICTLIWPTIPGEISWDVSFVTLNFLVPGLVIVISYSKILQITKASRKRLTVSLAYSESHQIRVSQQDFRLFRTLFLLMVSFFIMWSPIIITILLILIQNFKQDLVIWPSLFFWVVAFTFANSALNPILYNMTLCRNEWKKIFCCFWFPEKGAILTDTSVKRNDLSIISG
Summary of the method: (§1)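 FLIPR fluorometric measurement of intracellular Ca2+ in HEK293 cells expressing human GPR40 or human GPR120. Test compound at 10 µM; response expressed as percent of that evoked by 10 µM α-linolenic acid reference. Means of at least three experiments.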

[2] = target: T2, Free fatty acid receptor 1 (Homo sapiens, UniProt O14842); test: Agonist activity at human GPR40 expressed in T-REx HEK293 cells assessed as effect on intracellular calcium concentration at 10 uM by FLIPR assay relative to […]; assay type: functional, cell-based; summary of the method: as §1
T2 sequence (O14842 whole entry, the tested form may be a part): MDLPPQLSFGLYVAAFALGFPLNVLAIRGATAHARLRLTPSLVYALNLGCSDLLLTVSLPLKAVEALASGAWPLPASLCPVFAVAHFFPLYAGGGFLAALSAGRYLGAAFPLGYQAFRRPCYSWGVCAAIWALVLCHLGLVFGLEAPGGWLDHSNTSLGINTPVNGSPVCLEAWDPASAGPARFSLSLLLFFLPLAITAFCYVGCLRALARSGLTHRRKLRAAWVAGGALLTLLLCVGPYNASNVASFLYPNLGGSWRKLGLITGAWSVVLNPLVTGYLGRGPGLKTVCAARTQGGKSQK

[3] = target: T3, Free fatty acid receptor 4 (Homo sapiens, UniProt Q5NUL3); test: Agonist activity at human GPR120-G-alpha-16 fusion protein expressed in Flp-in HEK293 cells assessed as effect on intracellular calcium concentration by FLIPR assay; assay type: functional, cell-based
T3 sequence (Q5NUL3 whole entry): T1 sequence (whole entry)
Summary of the method: (§2)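 Intracellular Ca2+ rise read by FLIPR in HEK293 cells expressing human GPR120 or human GPR40; EC50 values derived from concentration–response, means of at least three experiments.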

[4] = target: T2, Free fatty acid receptor 1; test: Agonist activity at human GPR40 expressed in T-REx HEK293 cells assessed as effect on intracellular calcium concentration by FLIPR assay; assay type: functional, cell-based; summary of the method: as §2
Homo sapiens = species: Homo sapiens; test: Selectivity index, ratio of EC50 for human GPR40 to EC50 for human GPR120
Summary of the method: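 Selectivity index computed as EC50 at GPR40 divided by EC50 at GPR120, both from FLIPR Ca2+ assays in HEK293 cells expressing each human receptor; EC50 means of at least three experiments.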

HEK293 = test: Agonist activity at PPAR expressed in HEK293 cells at 10 to 100 uM after 12 to 16 hrs by luciferase-beta galactosidase transactivation assay; assay type: functional, cell-based

Row | Activity [1] [%] | Activity [2] [%] | EC50 [3] [µM] | EC50 [4] [µM] | Ratio EC50 (Homo sapiens) | SMILES | Activity (HEK293)
1 | 81 | 43 | – | – | – | Cc1ccnc(N(CCOc2ccc(CCCC(=O)O)cc2)c2ccccc2)c1 | –
2 | 58 | 99 | – | – | – | O=C(O)CCCCc1ccc(OCCN(c2ccccc2)c2ccccn2)cc1 | –
3 | 88 | 21 | – | – | – | O=C(O)CCCc1ccc(OCCN(c2ccccc2)c2ccccc2)cc1 | –
4 | 56 | 98 | – | – | – | O=C(O)CCc1ccc(OCCN(c2ccccc2)c2ccccn2)cc1 | –
5 | 43 | 8 | – | – | – | O=C(O)CCCc1ccc(OCCN(c2ccccc2)c2nc3ccccc3o2)cc1 | –
6 | 115 | 26 | 1.2 | 19 | 16 | O=C(O)CCCc1ccc(OCCN(c2ccccc2)c2ccccn2)cc1 | inactive
7 | 81 | 34 | – | – | – | Cc1cccc(N(CCOc2ccc(CCCC(=O)O)cc2)c2ccccc2)n1 | –
8 | 70 | 32 | – | – | – | O=C(O)CCCc1ccc(OCCN(c2ccccc2)c2cccc(Cl)n2)cc1 | –
9 | 73 | 32 | – | – | – | O=C(O)CCCc1ccc(OCCN(c2ccccc2)c2nc3ccccc3s2)cc1 | –
10 | 100 | 68 | – | – | – | O=C(O)CCCc1ccc(OCCN(c2ccccc2)c2cc(Cl)ccn2)cc1 | –

The remaining lines, values behind:

Row | SMILES | Activity [1] [%] | Activity [2] [%] | EC50 [3] [µM] | EC50 [4] [µM] | Ratio EC50 (Homo sapiens) | Activity (HEK293)
11 | CCCN(CCOc1ccc(CCC(=O)O)cc1)c1ccccn1 | 57 | 125 | – | – | – | –
12 | CCCCN(CCOc1ccc(CCCC(=O)O)cc1)c1ccccn1 | 41 | 10 | – | – | – | –
13 | O=C(O)CCCc1ccc(OCCN(c2ccccc2)c2nccs2)cc1 | 106 | 30 | 1.7 | 21 | 12 | –
14 | O=C(O)CCCc1ccc(OCCN(c2cccnc2)c2ccccn2)cc1 | 65 | 1 | – | – | – | –
15 | CN(CCOc1ccc(CCC(=O)O)cc1)c1ccccn1 | 0 | 58 | – | – | – | –
16 | CCCCCCN(CCOc1ccc(CCC(=O)O)cc1)c1ccccn1 | 31 | 104 | – | – | – | –
17 | CCCCN(CCOc1ccc(CCC(=O)O)cc1)c1ccccn1 | 33 | 215 | – | – | – | –
18 | CCCCCCCN(CCOc1ccc(CCC(=O)O)cc1)c1ccccn1 | 0 | 99 | – | – | – | –
19 | O=C(O)CCCc1ccc(OCCN(c2cccc(F)c2)c2ccccn2)cc1 | 71 | 33 | – | – | – | –
20 | Cc1ccc(N(CCOc2ccc(CCCC(=O)O)cc2)c2ccccn2)cc1 | 78 | 26 | – | – | – | –
21 | CC/C=C\C/C=C\C/C=C\CCCCCCCC(=O)O [LINOLENIC ACID] | 100 | 100 | 2.6 | 5.2 | 2 | –
22 | O=C(O)CCCc1ccc(OCCN(c2ccc(F)cc2)c2ccccn2)cc1 | 59 | 23 | – | – | – | –
23 | O=C(O)CCc1ccc(OCCN(c2ccccn2)c2ccccn2)cc1 | 0 | 0 | – | – | – | –
24 | O=C(O)CCCc1ccc(OCCN(c2ccc3ccccc3c2)c2ccccn2)cc1 | 37 | 27 | – | – | – | –
25 | CCCCCCCCCN(CCOc1ccc(CCC(=O)O)cc1)c1ccccn1 | 0 | 121 | – | – | – | –
26 | CCN(CCOc1ccc(CCC(=O)O)cc1)c1ccccn1 | 45 | 147 | – | – | – | –
27 | O=C(O)CCCc1ccc(OCCN(Cc2ccccc2)c2ccccn2)cc1 | 56 | 26 | – | – | – | –

Reference: ChEMBL document CHEMBL1140222, “Identification of G protein-coupled receptor 120-selective agonists derived from PPARgamma agonists” (J Med Chem, 2008)
